Data published in ChEMBL document CHEMBL4680142, “Thiazolidine-2,4-dione-based irreversible allosteric IKK-β kinase inhibitors: Optimization into in vivo active anti-inflammatory agents” (Eur J Med Chem, 2020).
pIC50: −log10 of the molar value. The source made the active and inactive calls. The rule behind the calls is not given here.

Experiments:
[1] = target: T1, Inhibitor of nuclear factor kappa-B kinase subunit beta (Homo sapiens, UniProt O14920); assay: Allosteric inhibition of IKKbeta (unknown origin) using 5FAM-GRHDSGLDSMK-NH2 as substrate pretreated for 10 mins followed measured after 2 hrs by TR-FRET assay
T1 sequence (O14920 whole entry): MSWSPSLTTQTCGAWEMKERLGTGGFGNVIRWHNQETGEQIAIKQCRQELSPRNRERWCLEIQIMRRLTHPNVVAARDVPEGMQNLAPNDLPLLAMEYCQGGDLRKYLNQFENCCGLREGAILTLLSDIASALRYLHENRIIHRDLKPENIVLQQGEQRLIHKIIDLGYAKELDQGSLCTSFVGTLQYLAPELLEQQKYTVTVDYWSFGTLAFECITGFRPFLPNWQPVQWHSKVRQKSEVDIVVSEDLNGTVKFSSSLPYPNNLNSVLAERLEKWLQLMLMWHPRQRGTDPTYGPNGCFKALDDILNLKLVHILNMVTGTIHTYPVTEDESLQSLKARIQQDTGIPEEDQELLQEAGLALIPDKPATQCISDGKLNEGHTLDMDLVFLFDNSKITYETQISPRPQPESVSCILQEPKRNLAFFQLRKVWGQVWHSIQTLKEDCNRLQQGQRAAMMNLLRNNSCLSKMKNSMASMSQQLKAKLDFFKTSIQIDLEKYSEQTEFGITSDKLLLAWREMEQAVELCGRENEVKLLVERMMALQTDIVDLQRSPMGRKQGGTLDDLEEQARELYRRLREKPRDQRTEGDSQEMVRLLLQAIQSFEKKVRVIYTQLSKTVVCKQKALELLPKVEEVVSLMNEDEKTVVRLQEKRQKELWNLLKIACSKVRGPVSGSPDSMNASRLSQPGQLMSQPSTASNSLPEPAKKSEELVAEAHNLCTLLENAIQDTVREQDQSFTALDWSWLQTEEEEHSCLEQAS
Outline: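 Enzyme: 0.5 µg/mL IKK2, in 10 mM Tris-HCl pH 7.2, 10 mM MgCl2, 0.05% NaN3, 1 mM DTT, 0.01% Tween-20. Compound at 10 µM pre-incubated 10 min, then 1 µM 5-FAM IκBα peptide and 3 µM ATP added. Reaction 2 h at room temperature. IMAP binding reagent/terbium detection mix added 15 h before reading. TR-FRET read with 340 nm excitation, emission 495/520 nm. Percent inhibition or IC50 derived.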

[2] = target: T2, Inhibitor of nuclear factor kappa-B kinase subunit beta (Homo sapiens) (UniProt O14920); assay: Allosteric inhibition of IKKbeta (unknown origin) using 5FAM-GRHDSGLDSMK-NH2 as substrate at 0.001 to 30 uM pretreated for 10 mins followed by substrate addition measured immediately by TR-FRET assay; conditions: filed as negative allosteric modulator, dose 0.001-30 µM
T2 sequence (whole entry): T1 sequence (O14920 whole entry)
Outline: (§1)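 IKK2 (0.5 µg/mL) in 10 mM Tris-HCl pH 7.2, 10 mM MgCl2, 0.05% NaN3, 1 mM DTT, 0.01% Tween-20, room temperature. Compound (30 to 0.001 µM, ten roughly three-fold dilutions) preincubated 10 min with enzyme. Reaction started with 1 µM 5FAM-IκBα peptide and 3 µM ATP, run 0, 20, 40 or 60 min. IMAP binding reagent/terbium donor detection, TR-FRET read at 495/520 nm. Kobs fitted against concentration by nonlinear regression.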

[3] = target: T2, Inhibitor of nuclear factor kappa-B kinase subunit beta (Homo sapiens); assay: Allosteric inhibition of IKKbeta (unknown origin) at 0.001 to 30 uM using 5FAM-GRHDSGLDSMK-NH2 as substrate incubated for 10 mins followed by substrate addition and measured after 20 mins by TR-FRET assay relative to control; conditions: filed as negative allosteric modulator, dose 0.001-30 µM, time 30.0 min; outline: as §1
[4] = target: T1, Inhibitor of nuclear factor kappa-B kinase subunit beta; assay: Allosteric inhibition of IKKbeta (unknown origin) using 5FAM-GRHDSGLDSMK-NH2 as substrate incubated for 10 mins followed by substrate addition and measured after 60 mins by TR-FRET assay
Outline: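 Kinetic IMAP TR-FRET run with 0.5 µg/mL IKK2 in 10 mM Tris-HCl pH 7.2, 10 mM MgCl2, 0.05% NaN3, 1 mM DTT, 0.01% Tween-20. Compound (ten doses, 30 to 0.001 µM) pre-incubated with enzyme 10 min, then 1 µM IκBα-derived substrate and 3 µM ATP added. Room temperature. Reactions run 0, 20, 40 or 60 min. Ten-point curves fitted by nonlinear regression.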

[5] = target: T2, Inhibitor of nuclear factor kappa-B kinase subunit beta (Homo sapiens); assay: Allosteric inhibition of IKKbeta (unknown origin) assessed as inactivation constant using 5FAM-GRHDSGLDSMK-NH2 as substrate incubated for 10 mins followed by substrate addition and measured upto 60 mins by TR-FRET assay; conditions: filed as negative allosteric modulator, time 70.0 min; outline: as §1
[6] = system: RAW264.7; assay: Antiinflammatory activity against mouse RAW264.7 cells assessed as reduction in LPS-induced TNF-alpha level incubated for 1 hr followed by LPS stimulation and measured after 24 hrs by ELISA; format: functional, cell-based
Outline: (§2)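 RAW 264.7 cells (DMEM, 10% FBS, 37 °C, 5% CO2) plated at 2×10^5 cells/mL and left overnight. Compounds (0.1, 1, 10 µM) or NS-398 given for 1 h, then LPS 10 ng/mL for 24 h. Culture medium assayed by ELISA: competitive colorimetric for PGE2/TNF-α, mouse DuoSet for TNF-α/IL-6. IC50 is the concentration lowering the mediator to 50%.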

[7] = system: RAW264.7; assay: Antiinflammatory activity against mouse RAW264.7 cells assessed as reduction in LPS-induced PGE2 level incubated for 1 hr followed by LPS stimulation and measured after 24 hrs by ELISA; format: functional, cell-based; outline: as §2
[8] = system: RAW264.7; assay: Antiinflammatory activity against mouse RAW264.7 cells assessed as reduction in LPS-induced TNF-alpha level at 10 uM incubated for 1 hr followed by LPS stimulation and measured after 24 hrs by ELISA relative to control; format: functional; conditions: time 25 hrs; outline: as §2
[9] = system: RAW264.7; assay: Cytotoxicity against mouse RAW264.7 cells assessed as reduction in cell viability at 6 uM incubated for 24 hrs by MTT assay; format: cell-based; conditions: raw264.7, 24 h
Outline: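 MTT viability in RAW 264.7 cells seeded at 1×10^5 cells/mL and incubated overnight. Compounds added with or without LPS (1 µg/mL) for 24 h. MTT for 4 h at 37 °C, formazan dissolved in DMSO, absorbance read at 540 nm. IC80 is the concentration reducing viability to 80% with LPS.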

[10] = Cytotoxicity against non-stimulated mouse RAW264.7 cells upto 10 uM after 24 hrs by MTT assay; conditions: raw264.7, 24 h
[11] = system: RAW264.7; assay: Antiinflammatory activity against mouse RAW264.7 cells assessed as reduction in LPS-induced PGE2 production at 0.1 uM incubated for 1 hr followed by LPS stimulation and measured after 24 hrs by ELISA; format: functional, cell-based; conditions: time 25.0 hrs; outline: as §2

Row | Structure (SMILES) | pIC50 [1] | inhibition [2] [%] | inhibition [3] [%] | pIC50 [4] | Kinact [5] [min⁻¹] | pIC50 [6] | inhibition ([6]; time 25.0 hrs) | pIC50 [7] | inhibition at 10 µM [8] [%] | Activity [9] | Activity [10] | Activity [11]
1 | CN1CCN(CCCCCOc2cccc(N3C(=O)S/C(=C\c4ccc(Oc5ccc([N+](=O)[O-])cc5)cc4)C3=O)c2)CC1 | 6.66 | -5.63 | -3.68 | 6.66 | 0.027 | 5.28 | Dose-dependent effect | < 5.00 | 84 | Non-Toxic | Non-Toxic | –
2 | CN1CCN(CCCOc2ccc(N3C(=O)S/C(=C\c4ccc(Oc5ccc(C#N)cc5)cc4)C3=O)cc2)CC1 | 6.70 | -9.33 | -7.14 | 6.69 | 0.013 | 5.20 | – | 5.01 | 80 | Non-Toxic | Non-Toxic | Active
